Measurements: ChEMBL document CHEMBL2086314, “Synthesis and anticonvulsant activity of new N-Mannich bases derived from 3-(2-fluorophenyl)- and 3-(2-bromophenyl)-pyrrolidine-2,5-diones. Part II” (Bioorg Med Chem, 2012)
Calls of active or inactive are those of the source. The calls are words filed in the database; no cut-off is given here.

What follows are molecules tested on Mus musculus (assay: Anticonvulsant activity in ip dosed CF-1 albino mouse assessed as protection from maximal electric shock-induced seizures measured after 0.5 hrs). Details: read-out: MED.
Format: functional
Summary of the method: (§1)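 Male CF-1 mice dosed ip at 30, 100 or 300 mg/kg, suspension in 0.5% methylcellulose/water. MES: corneal electrodes primed with electrolyte containing anaesthetic, 50 mA, 60 Hz, 0.2 s. Examined 0.5 and 4 h after dosing. Value is the minimum dose protecting half or more of the animals.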

| Structure (SMILES) | minimal effective dose [mg/kg] |
| --- | --- |
| O=C1CC(c2ccccc2F)C(=O)N1CN1CCN(Cc2ccccc2)CC1 (racemic) | 300 |

Each molecule was assayed on Mus musculus (assay: Neurotoxicity in CF-1 albino mouse assessed as myoclonic jerks at 100 mg/kg, ip measured after 0.5 hrs by rotarod test). Details: in vivo.
Format: toxicity, organism-based
Set-up: dose 100 mg/kg, route intraperitoneal

| Structure (SMILES) | Activity |
| --- | --- |
| O=C1CC(c2ccccc2Br)C(=O)N1CN1CCN(c2ncccn2)CC1 (racemic) | Toxic |

The molecules below were run on Mus musculus (assay: Anticonvulsant activity in CF-1 albino mouse assessed as protection from maximal electric shock-induced seizures at 300 mg/kg, ip measured after 0.5 hrs). Details: not given.
Format: functional, organism-based
Set-up: dose 300 mg/kg
Summary of the method: as §1

| Structure (SMILES) | Activity |
| --- | --- |
| O=C1CC(c2ccccc2Br)C(=O)N1CN1CCN(c2ncccn2)CC1 (racemic) | inactive |
| CCC1(C)CC(=O)NC1=O (stereo not drawn) [ETHOSUXIMIDE] | inactive |

Each molecule was assayed on Mus musculus (assay: Anticonvulsant activity in ip dosed CF-1 albino mouse assessed as protection from maximal electric shock-induced seizures measured after 4 hrs). Details: read-out: MED.
Format: functional
Summary of the method: as §1

| Structure (SMILES) | minimal effective dose [mg/kg] |
| --- | --- |
| O=C1CC(c2ccccc2Br)C(=O)N1CN1CCN(c2ncccn2)CC1 (racemic) | 100 |
| O=C1CC(c2ccccc2F)C(=O)N1CN1CCN(Cc2ccccc2)CC1 (racemic) | 300 |

Each molecule was assayed on Mus musculus (assay: Anticonvulsant activity in ip dosed CF-1 albino mouse assessed as protection against subcutaneous pentylenetetrazol-induced seizures measured after 4 hrs). Details: read-out: MED.
Format: functional
Summary of the method: (§2)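 scPTZ test in male CF-1 mice. Compound suspended in 0.5% methylcellulose/water, ip at 30, 100 or 300 mg/kg. Pentylenetetrazole 85 mg/kg (CD97, clonic seizures lasting at least 5 s) given subcutaneously at the test time, read at 0.5 and 4 h. Value is the minimum dose protecting half or more of the animals.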

| Structure (SMILES) | minimal effective dose [mg/kg] |
| --- | --- |
| O=C1CC(c2ccccc2Br)C(=O)N1CN1CCN(c2ncccn2)CC1 (racemic) | 300 |
| CCC1(C)CC(=O)NC1=O (stereo not drawn) [ETHOSUXIMIDE] | 300 |

Each molecule was assayed on Mus musculus (assay: Anticonvulsant activity in CF-1 albino mouse assessed as protection from maximal electric shock-induced seizures at 300 mg/kg, ip measured after 4 hrs). Details: not given.
Format: functional, organism-based
Set-up: dose 300 mg/kg
Summary of the method: as §1

| Structure (SMILES) | Activity |
| --- | --- |
| CCC1(C)CC(=O)NC1=O (stereo not drawn) [ETHOSUXIMIDE] | inactive |

These molecules were tested on Mus musculus (assay: Anticonvulsant activity in CF-1 albino mouse assessed as protection from maximal electric shock-induced seizures at 100 mg/kg, ip measured after 6 hrs). Details: not given.
Format: functional, organism-based
Set-up: dose 100 mg/kg

| Structure (SMILES) | Activity |
| --- | --- |
| O=C1CC(c2ccccc2Br)C(=O)N1CN1CCN(c2ncccn2)CC1 (racemic) | Active |

The molecules below were run on Mus musculus (assay: Neurotoxicity in ip dosed CF-1 albino mouse assessed as motor impairment measured after 0.5 hrs by rotarod test). Details: in vivo.
Format: toxicity, organism-based
Summary of the method: (§3)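 Rotarod neurotoxicity in male CF-1 mice given ip doses of 30, 100 or 300 mg/kg (0.5% methylcellulose suspension), examined 0.5 and 4 h after dosing. Impairment means failing to hold balance on the rod for 1 min. Value is the minimum dose causing toxicity in half or more of the animals; response comments are recorded.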

| Structure (SMILES) | MTC [mg/kg] |
| --- | --- |
| O=C1CC(c2ccccc2Br)C(=O)N1CN1CCN(c2ncccn2)CC1 (racemic) | 300 |
| O=C1CC(c2ccccc2F)C(=O)N1CN1CCN(Cc2ccccc2)CC1 (racemic) | 300 |

These molecules were tested on Mus musculus (assay: Neurotoxicity in CF-1 albino mouse assessed as motor impairment at 300 mg/kg, ip measured after 0.5 hrs by rotarod test). Details: in vivo.
Format: toxicity, organism-based
Set-up: dose 300 mg/kg, route intraperitoneal
Summary of the method: as §3

| Structure (SMILES) | Activity |
| --- | --- |
| CCC1(C)CC(=O)NC1=O (stereo not drawn) [ETHOSUXIMIDE] | Non-toxic |

What follows are molecules tested on Mus musculus (assay: Neurotoxicity in CF-1 albino mouse assessed as motor impairment, ip measured after 4 hrs by rotarod test). Details: in vivo.
Format: toxicity, organism-based

| Structure (SMILES) | MTC [mg/kg] |
| --- | --- |
| O=C1CC(c2ccccc2Br)C(=O)N1CN1CCN(c2ncccn2)CC1 (racemic) | 300 |

Each molecule was assayed on Mus musculus (assay: Neurotoxicity in CF-1 albino mouse assessed as motor impairment at 300 mg/kg, ip measured after 4 hrs by rotarod test). Details: in vivo.
Format: toxicity, organism-based
Set-up: dose 300 mg/kg, route intraperitoneal
Summary of the method: as §3

| Structure (SMILES) | Activity |
| --- | --- |
| CCC1(C)CC(=O)NC1=O (stereo not drawn) [ETHOSUXIMIDE] | Non-toxic |
| O=C1CC(c2ccccc2F)C(=O)N1CN1CCN(Cc2ccccc2)CC1 (racemic) | Non-toxic |

These molecules were tested on Mus musculus (assay: Neurotoxicity in CF-1 albino mouse assessed as inability to grasp rotarod at 300 mg/kg, ip measured after 0.5 hrs by rotarod test). Details: in vivo.
Format: toxicity, organism-based
Set-up: dose 300 mg/kg, route intraperitoneal
Summary of the method: as §3

| Structure (SMILES) | Activity |
| --- | --- |
| O=C1CC(c2ccccc2F)C(=O)N1CN1CCN(Cc2ccccc2)CC1 (racemic) | Toxic |

The molecules below were run on Mus musculus (assay: Anticonvulsant activity in ip dosed CF-1 albino mouse assessed as protection against subcutaneous pentylenetetrazol-induced seizures measured after 0.5 hrs). Details: read-out: MED.
Format: functional
Summary of the method: as §2

| Structure (SMILES) | minimal effective dose [mg/kg] |
| --- | --- |
| O=C1CC(c2ccccc2Br)C(=O)N1CN1CCN(c2ncccn2)CC1 (racemic) | 100 |
| CCC1(C)CC(=O)NC1=O (stereo not drawn) [ETHOSUXIMIDE] | 100 |
| O=C1CC(c2ccccc2F)C(=O)N1CN1CCN(Cc2ccccc2)CC1 (racemic) | 300 |

What follows are molecules tested on Mus musculus (assay: Anticonvulsant activity in CF-1 albino mouse assessed as protection against subcutaneous pentylenetetrazol-induced seizures at 300 mg/kg, ip measured after 4 hrs). Details: not given.
Format: functional, organism-based
Set-up: dose 300 mg/kg
Summary of the method: as §2

| Structure (SMILES) | Activity |
| --- | --- |
| O=C1CC(c2ccccc2F)C(=O)N1CN1CCN(Cc2ccccc2)CC1 (racemic) | inactive |

What follows are molecules tested on Mus musculus (assay: Neurotoxicity in CF-1 albino mouse assessed as myoclonic jerks at 300 mg/kg, ip measured after 0.5 hrs by rotarod test). Details: in vivo.
Format: toxicity, organism-based
Set-up: dose 300 mg/kg, route intraperitoneal

| Structure (SMILES) | Activity |
| --- | --- |
| O=C1CC(c2ccccc2F)C(=O)N1CN1CCN(Cc2ccccc2)CC1 (racemic) | Toxic |

What follows are molecules tested on Mus musculus (assay: Neurotoxicity in CF-1 albino mouse assessed as myoclonic jerks at 300 mg/kg, ip measured after 4 hrs by rotarod test). Details: in vivo.
Format: toxicity, organism-based
Set-up: dose 300 mg/kg, route intraperitoneal

| Structure (SMILES) | Activity |
| --- | --- |
| O=C1CC(c2ccccc2Br)C(=O)N1CN1CCN(c2ncccn2)CC1 (racemic) | Toxic |

The molecules below were run on Mus musculus (assay: Anticonvulsant activity in CF-1 albino mouse assessed as protection against 6 Hz psychomotor seizure at 100 mg/kg, ip measured after 0.25 hrs). Details: route intraperitoneal.
Format: functional
Summary of the method: (§4)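 6-Hz psychomotor seizure in male CF-1 mice, compound suspended in 0.5% methylcellulose/water, given ip (100 or 75 mg/kg). Corneal stimulation with 0.2 ms monopolar rectangular pulses at 6 Hz for 3 s, 32 mA, constant-current device. Protected if normal exploratory behaviour resumes within 10 s. Tested 0.25–4 h after dosing; value is mice protected out of four.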

| Structure (SMILES) | Activity [%] |
| --- | --- |
| O=C1CC(c2ccccc2F)C(=O)N1CN1CCN(Cc2ccccc2)CC1 (racemic) | 0 |

What follows are molecules tested on Mus musculus (assay: Anticonvulsant activity in CF-1 albino mouse assessed as protection against 6 Hz psychomotor seizure at 100 mg/kg, ip measured after 0.5 hrs). Details: route intraperitoneal.
Format: functional
Summary of the method: as §4

| Structure (SMILES) | Activity [%] |
| --- | --- |
| O=C1CC(c2ccccc2F)C(=O)N1CN1CCN(Cc2ccccc2)CC1 (racemic) | 25 |

These molecules were tested on Mus musculus (assay: Anticonvulsant activity in CF-1 albino mouse assessed as protection against 6 Hz psychomotor seizure at 100 mg/kg, ip measured after 1 hr). Details: route intraperitoneal.
Format: functional
Summary of the method: as §4

| Structure (SMILES) | Activity [%] |
| --- | --- |
| O=C1CC(c2ccccc2F)C(=O)N1CN1CCN(Cc2ccccc2)CC1 (racemic) | 0 |

What follows are molecules tested on Mus musculus (assay: Anticonvulsant activity in CF-1 albino mouse assessed as protection against 6 Hz psychomotor seizure at 100 mg/kg, ip measured after 2 hrs). Details: route intraperitoneal.
Format: functional
Summary of the method: as §4

| Structure (SMILES) | Activity [%] |
| --- | --- |
| O=C1CC(c2ccccc2F)C(=O)N1CN1CCN(Cc2ccccc2)CC1 (racemic) | 0 |

These molecules were tested on Mus musculus (assay: Anticonvulsant activity in CF-1 albino mouse assessed as protection against 6 Hz psychomotor seizure at 100 mg/kg, ip measured after 4 hrs). Details: route intraperitoneal.
Format: functional
Summary of the method: as §4

| Structure (SMILES) | Activity [%] |
| --- | --- |
| O=C1CC(c2ccccc2F)C(=O)N1CN1CCN(Cc2ccccc2)CC1 (racemic) | 0 |
